The nature of test [1]: Binding affinity towards norepinephrine transporter determined using [3H]nisoxetine as radioligand. The method in brief: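 Competition binding at the norepinephrine transporter against [³H]nisoxetine, present at 1.0 nM final concentration.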
Test [2] in a line: Binding affinity of compound towards dopamine transporter determined using [3H]WIN-35 428 as radioligand. The gist of the method: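 Competition binding at the dopamine transporter; displacement of [³H]WIN 35,428 at 0.5 nM final concentration.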
Test [3] in a line: Binding affinity towards serotonin transporter determined using [3H]paroxetine as radioligand. The gist of the method: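 Serotonin transporter affinity from competition binding versus [³H]paroxetine at a final concentration of 0.2 nM.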

The structures appear in SMILES notation. pIC50, pKi: −log10 of the molar value.

Consider `COC(=O)C1C(c2ccc(Cl)c(Cl)c2)CC2CCC1N2C` (stereo unspecified), for which the negative-log Ki (pKi) (as a rule, −log10 of the Ki, conventionally taken in molar units) in test [1] is 7.74; in test [3], 8.50. The pIC50 (usually −log10 of the IC50, conventionally taken in molar units) in test [2] is 9.10.
`COC(=O)C1C(c2ccc(Cl)c(I)c2)CC2CCC1N2C` (stereo unspecified): the pKi in test [1] was 7.82; in test [3], 8.86. Besides, the pIC50 in test [2] is 9.39.
Regarding `COC(=O)[C@@H]1C2CC[C@H](C[C@@H]1c1ccccc1)N2C`, the pKi in test [1] is 6.04; in test [3], 5.97. In test [2], this compound showed a pIC50 of 7.64.
For `COC(=O)C1C2CC[C@H](C[C@@H]1c1ccc(I)c(Br)c1)N2C` (stereo partly specified) the same measures were 8.71, 9.24 and 9.70.
`COC(=O)C1C(c2ccc(Cl)c(Br)c2)CC2CCC1N2C` (stereo unspecified): the pKi in test [1] was 8.14; in test [3], 9.11. The negative logarithm of the IC50 (pIC50) in test [2] is 9.38.
For the compound `COC(=O)C1C(c2ccc(Br)c(Br)c2)CC2CCC1N2C` (stereo unspecified), the pKi in test [1] is 8.55; in test [3] it was 9.15. The compound also showed a pIC50 in test [2] of 9.57.
As to `COC(=O)C1C(c2ccc(Br)c(I)c2)CC2CCC1N2C` (stereo unspecified), the pKi in test [1] is 7.98; in test [3], 8.94. This compound also showed a pIC50 in test [2] of 9.68.
As to `COC(=O)C1C2CC[C@H](C[C@@H]1c1ccc(I)c(Cl)c1)N2C` (stereo partly specified), the pKi is 8.90 in test [1] and 8.98 in test [3]. Moreover, the negative logarithm of the IC50 (pIC50) in test [2] is 9.59.
As to `COC(=O)C1C(c2ccc(I)c(I)c2)CC2CCC1N2C` (stereo unspecified), the figures for the negative logarithm of the Ki (pKi) in test [1] and in test [3] were 7.39 and 8.70, respectively. In test [2], this compound gave a negative-log IC50 (pIC50) of 9.01.
Turning to `COC(=O)C1C(c2ccc(C)c(C)c2)CC2CCC1N2C` (stereo unspecified), the negative-log Ki (pKi) is 6.97 in test [1] and 8.01 in test [3]. The negative logarithm of the IC50 (pIC50) in test [2] was 9.37.
As to `COC(=O)C1C2CC[C@H](C[C@@H]1c1ccc(Cl)c(C)c1)N2C` (stereo partly specified), the pKi in test [1] was 7.44; in test [3] it was 7.98. The compound further had a pIC50 in test [2] of 9.09.
Regarding `COC(=O)C1C(c2ccc(Br)c(Cl)c2)CC2CCC1N2C` (stereo unspecified), the values for the negative-log Ki (pKi) in test [1] and in test [3] were 8.88 and 9.03, respectively. The pIC50 in test [2] was 9.92.

The values above are taken from ChEMBL document CHEMBL1143590, “Synthesis and monoamine transporter binding properties of 3beta-(3',4'-disubstituted phenyl)tropane-2beta-carboxylic acid methyl esters” (J Med Chem, 2005).
